From ChEMBL document CHEMBL3272128, “Antileukemic activity of derivatives of 1-phenyl-2,5-dimethyl-3,4-bis(hydroxymethyl)pyrrole bis(N-methylcarbamate)” (J Med Chem, 1977)

Key:
P388 [1] = experiment: Antileukemic activity against mouse P388 cells allografted in male CDF1 mouse assessed as tumor growth inhibition at 12.5 mg/kg, ip using hydroxypropylcellulose suspension total 9 daily doses started 24 hrs after tumor inoculation; assay type: functional; conditions: route intraperitoneal
Method in brief: (§1)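 Male CDF1 mice received P388 ascitic fluid ip, then ip doses in Flucel (hydroxypropylcellulose) suspension, nine daily, beginning 24 h after inoculation. Efficacy was median survival time as % T/C; values > 125 were considered significant.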

Mus musculus [2] = experiment: Toxicity in male CDF1 mouse allografted with mouse P388 cells assessed as survivors on day 5 at 12.5 mg/kg, ip using hydroxypropylcellulose suspension; assay type: organism-based; design: dose 12.5 mg/kg, route intraperitoneal; conditions: in vivo
Method in brief: (§2)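 Male CDF1 mice received an ip inoculation of P388 leukemia ascitic fluid. Dosing was ip in a hydroxypropylcellulose (Flucel) suspension, once daily for nine days, beginning 24 h after tumor implantation. Toxicity was scored as survivors recorded on the fifth day.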

P388 [3] = experiment: Antileukemic activity against mouse P388 cells allografted in male CDF1 mouse assessed as tumor growth inhibition at 25 mg/kg, ip using hydroxypropylcellulose suspension total 9 daily doses started 24 hrs after tumor inoculation; assay type: functional; conditions: route intraperitoneal; method in brief: as §1
P388 [4] = experiment: Antileukemic activity against mouse P388 cells allografted in male CDF1 mouse assessed as change in body weight at 50 mg/kg, ip using hydroxypropylcellulose suspension total 9 daily doses started 24 hrs after tumor inoculation; assay type: functional; conditions: route intraperitoneal
Method in brief: (§3)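 Male CDF1 mice were inoculated ip with P388 ascitic fluid. Compound was given ip as a Flucel (hydroxypropylcellulose) suspension, nine daily doses from 24 h after inoculation. Animal weight difference (T − C, g) was recorded on the fifth day.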

P388 [5] = experiment: Antileukemic activity against mouse P388 cells allografted in male CDF1 mouse assessed as change in body weight at 12.5 mg/kg, ip using hydroxypropylcellulose suspension total 9 daily doses started 24 hrs after tumor inoculation; assay type: functional; conditions: route intraperitoneal; method in brief: as §3
Mus musculus [6] = experiment: Toxicity in male CDF1 mouse allografted with mouse P388 cells assessed as survivors on day 5 at 25 mg/kg, ip using hydroxypropylcellulose suspension; assay type: organism-based; design: dose 25 mg/kg, route intraperitoneal; conditions: in vivo; method in brief: as §2
P388 [7] = experiment: Antileukemic activity against mouse P388 cells allografted in male CDF1 mouse assessed as change in body weight at 25 mg/kg, ip using hydroxypropylcellulose suspension total 9 daily doses started 24 hrs after tumor inoculation; assay type: functional; conditions: route intraperitoneal; method in brief: as §3
P388 [8] = experiment: Antileukemic activity against mouse P388 cells allografted in male CDF1 mouse assessed as tumor growth inhibition at 50 mg/kg, ip using hydroxypropylcellulose suspension total 9 daily doses started 24 hrs after tumor inoculation; assay type: functional; conditions: route intraperitoneal; method in brief: as §1
Mus musculus [9] = experiment: Toxicity in male CDF1 mouse allografted with mouse P388 cells assessed as survivors on day 5 at 50 mg/kg, ip using hydroxypropylcellulose suspension; assay type: organism-based; design: dose 50 mg/kg, route intraperitoneal; conditions: in vivo; method in brief: as §2
P388 [10] = experiment: Antileukemic activity against mouse P388 cells allografted in male CDF1 mouse assessed as tumor growth inhibition at 25 mg/kg, ip using saline as vehicle total 9 daily doses started 24 hrs after tumor inoculation; assay type: functional; conditions: route intraperitoneal
Method in brief: (§4)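 P388 ascitic fluid was given ip to male CDF1 mice. Treatment was ip in saline, nine daily doses from 24 h post-inoculation. Median survival time was expressed as % T/C, and % T/C > 125 was considered significant.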

P388 [11] = experiment: Antileukemic activity against mouse P388 cells allografted in male CDF1 mouse assessed as tumor growth inhibition at 12.5 mg/kg, ip using saline as vehicle total 9 daily doses started 24 hrs after tumor inoculation; assay type: functional; conditions: route intraperitoneal; method in brief: as §4
P388 [12] = experiment: Antileukemic activity against mouse P388 cells allografted in male CDF1 mouse assessed as change in body weight at 12.5 mg/kg, ip using saline as vehicle total 9 daily doses started 24 hrs after tumor inoculation; assay type: functional; conditions: route intraperitoneal
Method in brief: (§5)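 In male CDF1 mice bearing ip-inoculated P388 ascitic fluid, drug was given ip in saline vehicle, once daily for nine doses starting 24 h after inoculation. Body weight difference, treated minus control (g), was recorded on day 5.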

Mus musculus [13] = experiment: Toxicity in male CDF1 mouse allografted with mouse P388 cells assessed as survivors on day 5 at 25 mg/kg, ip using saline as vehicle; assay type: organism-based; design: dose 25 mg/kg, route intraperitoneal; conditions: in vivo
Method in brief: (§6)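 P388 leukemia ascitic fluid was implanted ip into male CDF1 mice. Compound was given ip in saline vehicle as nine daily doses, starting 24 h post-inoculation. Survivor counts were taken on day 5.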

P388 [14] = experiment: Antileukemic activity against mouse P388 cells allografted in male CDF1 mouse assessed as change in body weight at 50 mg/kg, ip using saline as vehicle total 9 daily doses started 24 hrs after tumor inoculation; assay type: functional; conditions: route intraperitoneal; method in brief: as §5
P388 [15] = experiment: Antileukemic activity against mouse P388 cells allografted in male CDF1 mouse assessed as tumor growth inhibition at 50 mg/kg, ip using saline as vehicle total 9 daily doses started 24 hrs after tumor inoculation; assay type: functional; conditions: route intraperitoneal; method in brief: as §4
Mus musculus [16] = experiment: Toxicity in male CDF1 mouse allografted with mouse P388 cells assessed as survivors on day 5 at 12.5 mg/kg, ip using saline as vehicle; assay type: organism-based; design: dose 12.5 mg/kg, route intraperitoneal; conditions: in vivo; method in brief: as §6
P388 [17] = experiment: Antileukemic activity against mouse P388 cells allografted in male CDF1 mouse assessed as change in body weight at 25 mg/kg, ip using saline as vehicle total 9 daily doses started 24 hrs after tumor inoculation; assay type: functional; conditions: route intraperitoneal; method in brief: as §5
Mus musculus [18] = experiment: Toxicity in male CDF1 mouse allografted with mouse P388 cells assessed as survivors on day 5 at 50 mg/kg, ip using saline as vehicle; assay type: organism-based; design: dose 50 mg/kg, route intraperitoneal; conditions: in vivo; method in brief: as §6
P388 [19] = experiment: Antileukemic activity against mouse P388 cells allografted in female CDF1 mouse assessed as tumor growth inhibition at 50 mg/kg, ip using hydroxypropylcellulose suspension total 9 daily doses started 24 hrs after tumor inoculation; assay type: functional; conditions: route intraperitoneal
Method in brief: (§7)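 P388 ascitic fluid was inoculated ip into female CDF1 mice. Dosing was ip in a Flucel (hydroxypropylcellulose) suspension, given daily for nine doses beginning 24 h post-inoculation. Activity was median survival time expressed as % T/C, with % T/C > 125 taken as significant.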

P388 [20] = experiment: Antileukemic activity against mouse P388 cells allografted in female CDF1 mouse assessed as change in body weight at 6.25 mg/kg, ip using hydroxypropylcellulose suspension total 9 daily doses started 24 hrs after tumor inoculation; assay type: functional; conditions: route intraperitoneal
Method in brief: (§8)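 Female CDF1 mice got P388 ascitic fluid ip. Test agent was given ip as a Flucel (hydroxypropylcellulose) suspension, nine daily doses starting 24 h after tumor inoculation. Read-out was the treated minus control animal weight difference (T − C, g), recorded on day 5.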

Mus musculus [21] = experiment: Toxicity in female CDF1 mouse allografted with mouse P388 cells assessed as survivors on day 5 at 200 mg/kg, ip using hydroxypropylcellulose suspension; assay type: organism-based; design: dose 200 mg/kg, route intraperitoneal; conditions: in vivo
Method in brief: (§9)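 Female CDF1 mice were inoculated ip with P388 leukemia ascitic fluid. Test agent was suspended in hydroxypropylcellulose (Flucel) and given ip as nine daily doses, starting 24 h after tumor inoculation. Survivors were counted on day 5 as the toxicity read-out.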

P388 [22] = experiment: Antileukemic activity against mouse P388 cells allografted in female CDF1 mouse assessed as change in body weight at 200 mg/kg, ip using hydroxypropylcellulose suspension total 9 daily doses started 24 hrs after tumor inoculation; assay type: functional; conditions: route intraperitoneal; method in brief: as §8
P388 [23] = experiment: Antileukemic activity against mouse P388 cells allografted in female CDF1 mouse assessed as tumor growth inhibition at 100 mg/kg, ip using hydroxypropylcellulose suspension total 9 daily doses started 24 hrs after tumor inoculation; assay type: functional; conditions: route intraperitoneal; method in brief: as §7
Mus musculus [24] = experiment: Toxicity in female CDF1 mouse allografted with mouse P388 cells assessed as survivors on day 5 at 50 mg/kg, ip using hydroxypropylcellulose suspension; assay type: organism-based; design: dose 50 mg/kg, route intraperitoneal; conditions: in vivo; method in brief: as §9
P388 [25] = experiment: Antileukemic activity against mouse P388 cells allografted in female CDF1 mouse assessed as tumor growth inhibition at 200 mg/kg, ip using hydroxypropylcellulose suspension total 9 daily doses started 24 hrs after tumor inoculation; assay type: functional; conditions: route intraperitoneal; method in brief: as §7
P388 [26] = experiment: Antileukemic activity against mouse P388 cells allografted in female CDF1 mouse assessed as change in body weight at 25 mg/kg, ip using hydroxypropylcellulose suspension total 9 daily doses started 24 hrs after tumor inoculation; assay type: functional; conditions: route intraperitoneal; method in brief: as §8
P388 [27] = experiment: Antileukemic activity against mouse P388 cells allografted in female CDF1 mouse assessed as change in body weight at 100 mg/kg, ip using hydroxypropylcellulose suspension total 9 daily doses started 24 hrs after tumor inoculation; assay type: functional; conditions: route intraperitoneal; method in brief: as §8
P388 [28] = experiment: Antileukemic activity against mouse P388 cells allografted in female CDF1 mouse assessed as change in body weight at 50 mg/kg, ip using hydroxypropylcellulose suspension total 9 daily doses started 24 hrs after tumor inoculation; assay type: functional; conditions: route intraperitoneal; method in brief: as §8
P388 [29] = experiment: Antileukemic activity against mouse P388 cells allografted in female CDF1 mouse assessed as tumor growth inhibition at 25 mg/kg, ip using hydroxypropylcellulose suspension total 9 daily doses started 24 hrs after tumor inoculation; assay type: functional; conditions: route intraperitoneal; method in brief: as §7
Mus musculus [30] = experiment: Toxicity in female CDF1 mouse allografted with mouse P388 cells assessed as survivors on day 5 at 25 mg/kg, ip using hydroxypropylcellulose suspension; assay type: organism-based; design: dose 25 mg/kg, route intraperitoneal; conditions: in vivo; method in brief: as §9

Structure (SMILES) | T/C (P388 [1]) | Activity (Mus musculus [2]) | T/C (P388 [3]) | Activity (P388 [4]) | Activity (P388 [5]) | Activity (Mus musculus [6]) | Activity (P388 [7]) | T/C (P388 [8]) | further results
CCCCc1ccc(-n2c(C)c(COC(=O)NC)c(COC(=O)NC)c2C)cc1 | 190% | Non-toxic | 152% | -4.9 g | -3.1 g | Non-toxic | -4.1 g | 65% | –
CNC(=O)OCc1c(COC(=O)NC)c(C)n(-c2ccc(Br)cc2)c1C | 152% | Non-toxic | 142% | -4.9 g | -2 g | Non-toxic | -3.9 g | 88% | –
CNC(=O)OCc1c(COC(=O)NC)c(C)n(-c2ccc(OC)cc2)c1C | 152% | Non-toxic | 142% | -0.5 g | -2.6 g | Non-toxic | -2.4 g | 171% | Activity (Mus musculus [9]): Non-toxic
CCOc1ccc(-n2c(C)c(COC(=O)NC)c(COC(=O)NC)c2C)cc1 | 152% | Non-toxic | 150% | -3.8 g | -3 g | Non-toxic | -3.4 g | 90% | –
CNC(=O)OCc1c(COC(=O)NC)c(C)n(-c2ccc3c(c2)OCO3)c1C | 132% | Non-toxic | 146% | -3.4 g | -1.1 g | Non-toxic | -1.6 g | <50% | –
CNC(=O)OCc1c(COC(=O)NC)c(C)n(-c2ccc(C)cc2)c1C | 142% | Non-toxic | 136% | -2.6 g | -2.5 g | Non-toxic | -2.3 g | 133% | Activity (Mus musculus [9]): Non-toxic
CNC(=O)OCc1c(COC(=O)NC)c(C)n(-c2ccc(F)cc2)c1C | 142% | Non-toxic | 155% | -2.6 g | -2.6 g | Non-toxic | -2.1 g | 133% | Activity (Mus musculus [9]): Non-toxic
CNC(=O)OCc1c(COC(=O)NC)c(C)n(-c2ccc(Cl)cc2)c1C | – | – | – | – | – | – | – | – | T/C (P388 [10]): 142%; T/C (P388 [11]): 145%; Activity (P388 [12]): -1.3 g; Activity (Mus musculus [13]): Non-toxic; Activity (P388 [14]): -2.9 g; T/C (P388 [15]): 80%; Activity (Mus musculus [16]): Non-toxic; Activity (P388 [17]): -3.8 g
CNC(=O)OCc1c(COC(=O)NC)c(C)n(-c2ccc(Cl)c(Cl)c2)c1C | – | – | – | – | – | – | – | – | T/C (P388 [10]): 148%; T/C (P388 [11]): 160%; Activity (Mus musculus [18]): Non-toxic; Activity (P388 [12]): -1.5 g; Activity (Mus musculus [13]): Non-toxic; Activity (P388 [14]): -2.6 g; T/C (P388 [15]): 84%; Activity (Mus musculus [16]): Non-toxic; Activity (P388 [17]): -2.9 g
COc1ccc(-n2c(C)c(COC(C)=O)c(COC(C)=O)c2C)cc1 | 157% | Non-toxic | 95% | -3.2 g | -1.6 g | Non-toxic | -3.8 g | 75% | –
CNC(=O)OCc1c(COC(=O)NC)c(C)n(-c2ccccc2)c1C | 145% | – | 148% | – | -1.3 g | Non-toxic | -1.7 g | – | T/C (P388 [19]): <50%; Activity (P388 [20]): -2.1 g; Activity (Mus musculus [21]): Toxic; Activity (P388 [22]): -1.5 g; T/C (P388 [23]): <50%; Activity (Mus musculus [24]): Non-toxic; T/C (P388 [25]): <50%; Activity (P388 [26]): -1.6 g; Activity (P388 [27]): -2.1 g; Activity (P388 [28]): -2 g; T/C (P388 [29]): 127%; Activity (Mus musculus [30]): Non-toxic
